Tested on: MS2 coat protein
Assay: apparent Kd, MS2 coat protein; higher = weaker binding; RNA-MaP array; FMN 200 µM where present
Outline: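 Green signal was scaled to red-channel RNA signal and control-cluster median Fmax, and the apparent Kd was taken as the median of filtered per-cluster binding-curve fits. The binding series used SNAP-549-labelled MS2 coat protein from 0.7 or 1.5 nM, doubling to 3 µM, on designs transcribed by stalled E. coli RNA polymerase on Illumina sequencing-chip clusters. Each series ran without and then with constant ligand in 100 mM Tris-HCl pH 7.5, 80 mM KCl, 4 mM MgCl2, BSA, DTT, yeast tRNA and Tween-20.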

[1] = designed as: OFF switch for flavin mononucleotide, no ligand
[2] = ligand present: flavin mononucleotide, designed as: OFF switch for flavin mononucleotide
[3] = designed as: ON switch for flavin mononucleotide, no ligand
[4] = ligand present: flavin mononucleotide, designed as: ON switch for flavin mononucleotide

Row | Sequence | apparent Kd [1] | apparent Kd [2] | apparent Kd [3] | apparent Kd [4]
1 | UAUUACAGAUAAGGAUAUCGACAUGAGGAUCACCCAUGUAUUUGGGAAUGUUUACUGAAUUCUUACGAGAAGGUAUACGUACUU | 154 nM | 118 nM | – | –
2 | CACCGUUAAAGAGGAUAUCGUACAUGAGGAUCACCCAUGUAAUAAAUGAGAAUUUCGGAUGUAUGCGAGAAGGCUUAAAUCGGC | 52.9 nM | 48.3 nM | – | –
3 | GCGUUCUUGUAGAAGGUACAUACGACAUCUUAUAAACGCAUGACACAUGAGGAUCACCCAUGUUGUAAGGAUAUACAUGAACGC | – | – | 8.88 nM | 8.05 nM
4 | GUAGCUACAUGAGGAUCACCCAUGUAGGAUAUCGCUAUUGUAAUCAUGAAACAUGAUUACAAUAGCGAGAAGGACGUUAGCUAC | 6.31 nM | 7.31 nM | – | –
5 | AUUGACUGAGGAUAUUGUACUGCUGACAUGAGGAUCACCCAUGUAUGCUAACUCGGCCGUCGAGAAGGCAGUAAUG | 39 nM | 27.3 nM | – | –
6 | AAGAAAGAAACAUAGGAUAUCAAGGAUAUAACAUGAGGAUCACCCAUGUAAAUACGAAAGUAUAAUGAGAAGGAUGGAUGAUCUUC | – | – | 86.1 nM | 122 nM
7 | AGAGACCUCACAGGAUAUGCUGGACUUUGUCCAGCAGAAGGGUGAAAACAUGAGGAUCACCCAUGUAUGGUCUCCAAAUUUAAA | – | – | 186 nM | 12.1 nM
8 | CCUAGUUGGUAAGGAUAUCCUACACUAUUCUGACCCGUGCAAGCUACAUGAGGAUCACCCAUGUAGGAGAAGGUGCGUCAACGU | 6.97 nM | 6.82 nM | – | –
9 | CUUUUGUGAGGAUAUCAGUAGUAGAACAAUAGUACUACUACUGAGAAGGCACAUGAGGAUCACCCAUGUUCCUU | 16 nM | 35.6 nM | – | –
10 | CUCAAACAUGAGGAUCACCCAUGUGUUGUCAUGGGAGGAUAUCCCAGUUCGUUGUCGUCGGGAGAAGGCCUAUGUC | – | – | 65 nM | 29.3 nM
11 | AACAGUACAGGAUAUACAUGAGGAUCACCCAUGUGAGAAUUUAGCAGCGUACCACACAGUAGAAGGGUAAUGGA | 28.2 nM | 25.5 nM | – | –
12 | UGUCGGAGCAGAGGAUAUGACAUGAGGAUCACCCAUGUAUGAACCAAUAGCUGGAAACAGCAAUGUAAGAAGGCUGCUCCGACA | 5.98 nM | 6.79 nM | – | –
13 | AUGCUUCUCUCAGGAUAUUACAACAUGAGGAUCACCCAUGUACAUGACAUGACGAUCACGCAUGUUAAGAAGGGAGAGAAGCAU | 718 nM | 583 nM | – | –
14 | UGUUGUAUUACAGGAUAUCUAUUGUAUUUAUUUAGAGAAGGGUAUUCACAUGAGGAUCACCCAUGUAUAUACGAGGAAGUUGUG | – | – | 63.9 nM | 70.8 nM
15 | AUCGAACAUGAGGAUCACCCAUGUUAGGAUAUUGGAUAGCGCGCUGGUGUAGUGUAUCCAAGAAGGGACUGGUG | 66.5 nM | 101 nM | – | –
16 | GCCAUCCUAUGAGGAUAUGACACCGAAACGGUGUCAGAAGGCAUGUCGAUAGACAUGAGGAUCACCCAUGUUUACAGGAUGGCA | – | – | 132 nM | 22 nM
17 | GGCGAACAGGCUAACAUGAGGAUCACCCAUGUGGACUCAUGCGAGGAUAUCGGGAAGGAGGAUUCCGAGAAGGUGCGGUGAGCC | – | – | 788 nM | 304 nM
18 | UGUCGGAGCAGAGGAUAUUACAUGAGGAUCACCCAUGUAUGAACCAAUAGCUGGAAACAGCAAUGUAAGAAGGCUGCUCCGAAA | 12.3 nM | 176 nM | – | –
19 | GUGGUAUUCGUAGGAUAUCCGUCGCCACCGUGUGGAGAAGGACGAACAUGAGGAUCACCCAUGUAUCAUGGUGUGGGCGUUGUC | 149 nM | 148 nM | – | –
20 | UCAGGCUUCGAGAAGGACAUGAGGAUCACCCAUGUUAGUUUGAAGCAGCCGUGAGGCUGCAUCAUGUAGGAUAUCGGAGUCUGC | 6.47 nM | 11.7 nM | – | –
21 | AAAUGCAAUCAAGGAUAUGUAUUAAAGAUAUGAAAACAUGAGGAUCACCCAUGUAUAUGGUGGGAACAGAAGGUGAAUAAGUAA | 223 nM | 200 nM | – | –
22 | UUCUUUACCUAGGAUAUCUUCGGUACGGUCCGGAGAGAAGGAGGUACAUGAGGAUCACCCAUGUCCCUCUGAAA | 12.6 nM | 13.6 nM | – | –
23 | GUGACGAUGUAAGGAUAUGCUGAGGAAUACUCAGCAGAAGGUACAUGAGGAUCACCCAUGUAACGUCACAAUAAUAAUAAUAAU | 13.3 nM | 24.1 nM | – | –
24 | GUCAGCUCGUGAGGAUAUAAAACACUGCUUCGGCAGUGUAUUAAGAUCACAUGAGGAUCACCCAUGUAGAAGGCACGAGCUGAU | 5.05 nM | 6.38 nM | – | –
25 | UCCUUAUCGGUCAGGAUAUACACCCGUUUCUCCUUGUAGAAGGGACAUGAGGAUCACCCAUGUACAGUACAUCU | 20.4 nM | 19.1 nM | – | –
26 | UACAUUACUUAGAAGGGAUAUAUAUAAUUUUAAUCAGGAUAUAGAUACAGUACAACAUGAGGACAUGAGGAUCACCCAUGUAUU | – | – | 31.4 nM | 23.2 nM
27 | CUUCAGUCAGGAUAUGUUAAUCUCGCCACUCGGCGAGCCGGACAGAAGGGACAUGAGGAUCACCCAUGUUAAAA | 37.6 nM | 22.2 nM | – | –
28 | CGAGGUGGAGUGAGGAUAUCGUGUUCGAAAGAACGUGAGAAGGCACAUGAGGAUCACCCAUGUGAUUCAGCUCG | 24.6 nM | 69.4 nM | – | –

From the EternaBench riboswitch data
